# Screens as filed in PubChem BioAssay.
# ASAP1 inh = inhibitors of human ASAP1 ArfGAP activity, primary screen, biochemical, fluorescence polarization; Arf-GAP with SH3 domain, ANK repeat and PH domain-containing protein 1 (Homo sapiens), …; ASAP1-stimulated ARF1 GTP hydrolysis, GDP FP detection; inhibition, % at 16.5 µM; 360,000 tested, 0.19% active; in the data active = inhibition above about 25%;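 note: 0% = vehicle with enzyme and substrate and 100% = no enzyme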
# Target sequence (Q9ULH1 325-724 limits assumed): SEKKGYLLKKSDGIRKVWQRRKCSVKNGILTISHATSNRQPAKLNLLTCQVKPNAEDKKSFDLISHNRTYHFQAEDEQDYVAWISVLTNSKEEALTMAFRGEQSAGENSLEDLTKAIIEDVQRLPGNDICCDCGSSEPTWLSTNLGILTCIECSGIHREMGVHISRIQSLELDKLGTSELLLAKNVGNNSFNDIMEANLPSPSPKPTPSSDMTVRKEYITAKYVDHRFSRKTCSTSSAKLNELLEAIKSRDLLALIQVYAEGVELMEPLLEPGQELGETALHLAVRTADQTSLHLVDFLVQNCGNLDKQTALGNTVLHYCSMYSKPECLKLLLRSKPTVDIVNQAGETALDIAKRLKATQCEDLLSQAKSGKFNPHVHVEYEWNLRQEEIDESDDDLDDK
# APOBEC3G inh = APOBEC3G DNA deaminase inhibitors, primary screen, biochemical, fluorescence, single-stranded DNA substrate, uHTS. DNA dC->dU-editing enzyme APOBEC-3G (Homo sapiens), Q9HC16. recombinant A3G, ssDNA deamination FAM/TAMRA fluorescence. inhibition, % at 20 µM. 330,000 tested, 0.28% active. AID 493012, 2011;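 active = inhibition of at least 40% at 20 µM, with no more than 30% in the related APOBEC3A deaminase screen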;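 note: plate controls were DMSO wells with A3G for no effect and wells lacking A3G enzyme for full effect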
# ARFGAP1 inh = inhibitors of rat ARFGAP1 GAP activity, primary screen, biochemical, fluorescence polarization, GDP tracer | AID 651572, 2012 | 360,000 tested, 0.26% active | inhibition, % at 16.5 µM | ADP-ribosylation factor GTPase-activating protein 1 (Rattus norvegicus), Q62848 | Arfgap1-stimulated ARF1 GTP hydrolysis, GDP FP detection;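 active = inhibition above a per-plate limit, mean inhibition of low control wells plus 3 SD, cut at about 25% in these data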;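 note: 0% = DMSO wells with enzyme and 100% = wells lacking Arfgap1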
#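 Replicates: Single well per compound | Assay system: Truncated rat Arfgap1 GAP domain | Control set: No-Arfgap1 wells (100%) versus DMSO full-reaction wells (0%) | Times: Enzyme reaction 120 min at 25 °C after 20 min preincubation | Reagent: Human ARF1(Δ1-17)-GTP substrate | Measured by: Tracer-displacement fluorescence polarization with EDTA stop, 620/688 nm | Measure: Percent inhibition of Arfgap1-stimulated GTP hydrolysis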
# C2C12 statin = suppressors of statin myotoxicity in C2C12 myotubes, primary screen, cell-based, single point, plate reader | C2C12 myotubes + simvastatin, ATP luminescence, 48 h; scaled: DMSO 0, geranylgeraniol control 100 | rescue of ATP level, % at 7.49 µM | 330,000 tested, 0.78% active;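 active = mean ATP rescue above about 67%, or every replicate alone reaching that limit, limit read from the data, passing the limit was not always enough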;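 note: myotubes were challenged with 10 µM simvastatin during compound exposure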
# APOBEC3A inh = APOBEC3A ssDNA deaminase inhibitors, primary screen, selectivity assay for APOBEC3G inhibitor project, biochemical, FAM/TAMRA oligo cleavage fluorescence; DNA dC->dU-editing enzyme APOBEC-3A (Homo sapiens), P31941; recombinant A3A, FAM/TAMRA ssDNA deamination fluorescence; inhibition, % at 20 µM; 330,000 tested, 0.41% active;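 active = at least 40% inhibition at 20 µM here, with at most 30% in a related deaminase screen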;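 note: plate controls were A3A with DMSO for no effect and wells lacking A3A enzyme for full effect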
# Target sequence (P31941 whole entry, looked up): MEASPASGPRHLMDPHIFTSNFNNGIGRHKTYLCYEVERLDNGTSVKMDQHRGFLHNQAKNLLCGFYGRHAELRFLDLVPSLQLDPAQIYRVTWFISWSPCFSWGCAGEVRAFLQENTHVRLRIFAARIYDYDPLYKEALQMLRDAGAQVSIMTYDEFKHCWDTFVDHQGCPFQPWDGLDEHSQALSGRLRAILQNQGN
# SUMO Mot1 rescue = yeast Mot1-301 growth rescue at high temperature, primary screen, SUMOylation pathway inhibitor project, S. cerevisiae, ATP luminescence, 38.5C; S. cerevisiae Mot1-301 growth rescue; percent above DMSO median, 100 means doubled; growth rescue, % at 18.8 µM; 320,000 tested, 1% active;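 active = every valid replicate shows activation above 250% relative to neutral control wells; inactive = the rest, any valid replicate at or below 250%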;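 note: OY570 slx delta 5 strain wells were the positive control but not used for scaling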
# Active calls of the source: *; . = no result shown; ! = a repeat was not active. In the library only some 2.1% were active in any assay of this set; here they are far more common.
SMILES,ASAP1 inh,APOBEC3G inh,ARFGAP1 inh,C2C12 statin,APOBEC3A inh,SUMO Mot1 rescue
ClC1C(Cl)C(Cl)C(Cl)C(Cl)C1Cl (stereo not given),-7.4,-7.6,0.7,-2.0,0.8,331.0*!
CCc1nc2ccccc2c(=O)n1-c1ccc2ccccc2c1,-3.3,-1.9,4.5,122.5*,-1.9,-15.0
CCN1[C@@H]2Cn3c(ccc(-c4ccc(OC)cc4)c3=O)[C@H]1[C@@H](C(=O)OC)[C@@H]2CO,.,.,.,15.7,.,.
OC(CN1CC=C(c2ccccc2)CC1)c1ccccc1 (stereo not given),-14.7,-5.2,6.1,84.1*,0.6,-13.2
CC(C)COC(=O)c1ccccc1C(=O)OCC(C)C,20.1,-7.1,2.7,-18.6,-4.3,-12.6
Cc1cccnc1-n1c(-c2ccco2)nc2ccccc2c1=O,-1.4,-4.8,-0.8,-3.5,-1.6,0.3
CC1N=C(c2ccccc2Cl)c2cc(Br)ccc2NC1=O (stereo not given),-7.5,-1.8,-0.1,.,2.2,11.1
O=C(CN1CCN(Cc2cccc(Cl)c2)C1=O)N1CCC2(CC1)OCCO2,2.0,-7.7,1.0,.,-3.7,2.6
COC(=O)C1=C(c2ccc(F)cc2OCc2ccccc2)C[C@@H]2CC[C@H]1N2C(=O)NCc1ccc(OC)cc1,-5.7,-6.5,12.5,83.9*,-3.1,6.5
COC(=O)C1=C(c2ccc(OC(F)(F)F)cc2)C[C@@H]2CC[C@H]1N2C(=O)NCCOc1ccc(OC)cc1,-1.3,-10.0,0.9,128.2*,-1.6,-23.7
COc1ccc(OCC(=O)N2CCN(Cc3ccc(SC)cc3)CC2)cc1,-10.2,3.5,-4.8,-4.7,-4.3,262.0*
COc1ccc(CC(=O)N2CCN(C)CC2)cc1,-8.6,0.4,-4.0,-2.0,2.1,.
Cn1ccnc1P(=S)(c1nccn1C)N1CCOCC1,3.9,13.3,7.3,-7.9,-4.7,2.0
CC12CN3CN(C1)CC(c1ccccc1)(C3)C2=O,-8.8,-9.8,-6.8,101.6*,-4.0,-3.2
COC(=O)c1nc(-c2ccc3c(n2)C(=O)C(N)=C(OC)C3=O)c(N)c(-c2ccc(OC)c(OC)c2O)c1C,30.5*,-0.5,0.3,31.7,2.9,-14.0
COc1ccc(Cn2c(N)c(C(=O)NCc3ccco3)c3nc4ccccc4nc32)cc1,21.3,-4.3,1.4,74.1*,-13.0,-4.1
COC(=O)[C@@H]1[C@@H](CO)[C@@H]2Cn3c(ccc(-c4ccccc4)c3=O)[C@H]1N2CC1CC1,.,.,.,9.8,.,.
CSc1ccc(C(=O)C2CCCN(Cc3cnc(SC)nc3)C2)cc1 (stereo not given),4.4,-2.9,-4.5,8.4,-2.4,305.3*
C[CH2][Hg][S]c1ccccc1C(=O)O,-2.3,87.1,5.5,-219.9,73.0,355.3*
COC(=O)[C@@H]1[C@@H](CO)[C@@H]2Cn3c(ccc(-c4ccccc4OC)c3=O)[C@H]1N2Cc1ccccc1,.,.,.,-19.1,.,.
COC(=O)C1=C(c2ccc(F)cc2OCc2ccccc2)C[C@@H]2CC[C@H]1N2C(=O)NCc1ccc(N(C)C)cc1,2.3,-7.6,7.2,-15.0,-6.3,-0.8
CCC1(Oc2ccccc2)C(=O)NC(=O)NC1=O,0.8,.,-2.2,107.9*,.,.
CCCCCCn1c(N)c(C(=O)NCCN2CCOCC2)c2nc3ccccc3nc21,1.6,-1.4,14.6,111.8*,-2.7,-3.5
O=C(Cc1ccccn1)N1CCCCN2[C@H](CO)[C@H](c3ccc(-c4ccccc4F)cc3)[C@@H]2C1,.,.,.,41.1,.,.
COC(=O)C1=C(c2ccc(F)cc2OCc2ccccc2)C[C@@H]2CC[C@H]1N2C(=O)NCc1ccc(Br)cc1,-2.7,-8.4,0.9,75.5*,-3.1,10.3
SMILES,ASAP1 inh,APOBEC3G inh,ARFGAP1 inh,C2C12 statin,APOBEC3A inh,SUMO Mot1 rescue
COC(=O)[C@@H]1[C@@H](CO)[C@@H]2Cn3c(ccc(C4=CCCC4)c3=O)[C@H]1N2Cc1ccccn1,.,.,.,-0.5,.,.
Cc1nc2ccc(Cl)cn2c1P(=S)(N1CCOCC1)N1CCOCC1,4.1,-2.7,-10.5,93.1*,4.9,7.8
COC(=O)C1=C(c2ccc(F)cc2OCc2ccccc2)C[C@@H]2CC[C@H]1N2C(=O)NCc1cccc(OC)c1,4.4,-9.8,-4.7,0.6,-2.6,21.8
CCCCCn1c(N)c(C(=O)NCCN2CCOCC2)c2nc3ccccc3nc21,7.3,-7.4,-0.1,-50.1,-2.9,22.5
COCC(=O)N1[C@@H]2c3ccc(C4=CCCC4)c(=O)n3C[C@H]1[C@H](CO)[C@H]2C(=O)OC,.,.,.,-0.9,.,.
COC(=O)C1=C(c2ccc(OC(F)(F)F)cc2)C[C@@H]2CC[C@H]1N2C(=O)NCCNC(C)=O,-8.6,-9.2,-15.8,3.9,0.2,6.4
COc1ccc(CC2NCC(O)C2OC(C)=O)cc1 (stereo not given),11.3,.,13.0,113.8*,.,.
O=C(CN1CCN(Cc2ccc(Cl)cc2)C1=O)N1CCC2(CC1)OCCO2,-2.5,-4.0,3.8,86.8*,-0.4,18.0
O=c1c2ccccc2nc(-c2ccco2)n1-c1ccccn1,13.5,-5.1,-2.5,120.1*,-2.1,20.4
Oc1ccccc1-[n+]1c(-c2ccccc2)cc(-c2ccccc2)c(O)c1-c1ccccc1,-0.5,5.8,3.0,-4.8,5.9,366.2*
CC=Cc1ccc2n(c1=O)C[C@H]1[C@H](CO)[C@@H](C(=O)OC)[C@@H]2N1CC1CC1 (mixture of isomers),.,.,.,-6.8,.,.
CCCCC1(CN2CCCC2=O)C(=O)NC(=O)NC1=O,-14.7,-5.1,2.1,106.4*,-5.3,.
CC(=O)OC1(Cc2ccccc2)CN2CCC1c1ccccc12 (stereo not given),0.7,2.8,-5.5,114.0*,8.8,.
CCCN1[C@@H]2Cn3c(ccc(-c4ccccc4)c3=O)[C@H]1[C@@H](C(=O)OC)[C@@H]2CO,.,.,.,2.4,.,.
O=C1Nc2ccc(Br)cc2C(c2ccccc2Cl)=NC1O (stereo not given),-4.0,-5.9,1.6,4.6,0.4,574.0*
O=C(O)[C@@H]1[C@@H](CO)[C@@H]2Cn3c(ccc(-c4cccnc4)c3=O)[C@H]1N2S(=O)(=O)c1ccccc1F,.,.,.,1.5,.,.
